AP complement = alternative pathway complement inhibition, orthogonal assay; Human serum alternative complement pathway, LPS-coated ELISA, C3 deposition; tested in compound mixtures; inhibition, % at 5 µM; 0.08% of 62,000 active;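 active means inhibition above 30% in each of the two pooled mixtures holding the compound, so the lower value exceeds 30%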
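Assay system: Human serum alternative complement pathway, C3 deposition on LPS-coated wells | Incubation: 1 h serum-compound exposure at 37 °C | Doses: 5 µM per compound in ten-compound mixtures | Read-out: Percent inhibition | Technique: ELISA with HRP anti-human C3 antibody, TMB substrate, absorbance 450 nm | Replication: Two pool placements per compound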
D1 allo mod = D1 dopamine receptor (human) allosteric modulation; P21728; HEK293 D1, CRE-luciferase, dopamine EC30 potentiation; actives deviate in either direction; B-score at 10 µM; 5.9% of 58,000 active; AID 641;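 active means luminescence count or its row- and column-corrected plate score outside the 99.7% band of the plate's sample wells, on either side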
Target sequence (P21728 whole entry, looked up): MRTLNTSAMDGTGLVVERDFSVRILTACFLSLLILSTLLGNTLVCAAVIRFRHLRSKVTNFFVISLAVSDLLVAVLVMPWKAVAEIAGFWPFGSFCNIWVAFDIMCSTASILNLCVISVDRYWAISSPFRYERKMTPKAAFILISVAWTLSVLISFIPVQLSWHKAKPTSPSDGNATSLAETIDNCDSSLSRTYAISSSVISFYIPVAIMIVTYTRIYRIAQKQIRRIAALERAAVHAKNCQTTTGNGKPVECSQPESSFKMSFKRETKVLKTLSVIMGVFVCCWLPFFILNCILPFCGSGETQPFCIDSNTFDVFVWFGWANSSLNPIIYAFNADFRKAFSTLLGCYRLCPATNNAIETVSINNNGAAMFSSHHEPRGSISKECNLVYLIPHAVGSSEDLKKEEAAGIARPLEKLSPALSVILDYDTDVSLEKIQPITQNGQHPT
M1 ag = activates the M1 muscarinic receptor; CHO-M1 cells, Fluo-4 calcium fluorescence, agonist mode; hits give high values; B-score at 10 µM; 3% of 64,000 active;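 active means fluorescence rise, raw or as B-score row- and column-corrected plate score, outside the 99.7% band of its plate's samples, either direction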
M1 antagonist = M1 muscarinic receptor (rat) antagonism; CHO-M1 cells, Fluo-4 calcium, ACh EC80 antagonist mode; hits give low values; B-score at 10 µM; 3.4% of 64,000 active; AID 628;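 active means calcium fluorescence response, raw or row-and-column corrected B-score, differing from the plate sample mean either way at a set confidence level, mostly lower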
mHtt clearance = mutant huntingtin protein clearance; 0.42% of 47,000 active; inhibition, % at 1.5 µM; HeLa Exon1htt(103Q)mCFP, aggregate imaging; zero = plate's median compound well;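 active means inhibition of aggregate fluorescence above about 70%, also judged a hit by eye on the cell image, limit read from the data, passing the limit was not always enough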;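 further: cells exposed to compound for three days before fixation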
D1 mod confirm = confirmation of human D1 dopamine receptor allosteric modulators; luminescence at 10 µM; shares compounds with D1 allo mod; HEK293 D1 CRE-luciferase, dopamine EC30 potentiation; hits give high values; 88% of 2,200 active;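 active means luminescence in either of two replicates above the same-plate mean plus 3 SD of the low-dose dopamine control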
D1 ag no DA = activates D1 CRE-luciferase signal without dopamine present; shares compounds with D1 allo mod; HEK293 D1 CRE-luciferase, luminescence, no dopamine; hits give high values; luminescence at 10 µM; 0.8% of 1,900 active; in the data active means luminescence above about 3900
Isoprot counter = counter-screen for D1 modulators: isoproterenol response in HEK293 cells. calls only at 10 µM. shares compounds with D1 allo mod. AID 647. 63% of 2,200 active. HEK293 D1 CRE-luciferase, isoproterenol EC30 counter-screen;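 active means luminescence in either replicate above plate mean of wells with a partly effective reference agonist dose plus 3 SD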;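 further: isoproterenol raises cAMP through native beta-adrenoceptor Gs so signal bypasses D1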
Each line names hits and unclear results; the compound was inactive in the other large screens (follow-up assays come after a bar, where shown). Sampled rows, rich in hits. Any-hit rate of the full collection: about 9%.

COC(=O)C1=C2SC(C)C(=O)N2C(N)=C(C#N)C1c1ccc(OC)c(OC)c1 (centres undefined)	none (no result: mHtt clearance)
CC1(C)CC(=O)C(CC2=C(O)CC(C)(C)CC2=O)=C(O)C1	none
Cc1ccc(Oc2ccc(S(=O)(=O)N3CCOCC3)cc2C(N)=O)c(-n2nc3ccccc3n2)c1	none
CCOc1ccccc1Nc1nc(N)nc(CSc2nccc(C)n2)n1	D1 allo mod 3.57 | D1 mod confirm 6988 | Isoprot counter inactive
COc1ccc(-c2nc(CS(=O)CC(=O)NC3CCCc4ccccc43)c(C)o2)cc1OC (centres undefined)	D1 allo mod 4.4 (no result: mHtt clearance) | D1 mod confirm 9276 | Isoprot counter active
Cc1ccc(-n2c(SCc3cn4ccsc4n3)nc3ccccc3c2=O)cc1	none
CC1CCCCN1c1nc(-c2ccncc2)nc2ccccc12 (centres undefined)	D1 allo mod 13 | D1 mod confirm 8444 | D1 ag no DA inactive | Isoprot counter active
CC1CCN(C(=O)CSc2nc3c(cnn3-c3ccccc3)c(=O)[nH]2)CC1	none
COCCNc1oc(-c2ccc(C)cc2)nc1C#N	D1 allo mod 5.1 | D1 mod confirm 5796 | D1 ag no DA inactive | Isoprot counter inactive
c1ccc2c(c1)nc(NC1CCCCC1)c1nncn12	D1 allo mod 14 | D1 mod confirm 9836 | D1 ag no DA inactive | Isoprot counter active
CC1(C(=O)NC2CCCCC2)CCC(=O)N1Cc1cccnc1 (centres undefined)	D1 allo mod 7.47 | D1 mod confirm inactive | D1 ag no DA inactive | Isoprot counter inactive
COc1ccc2nc(NC(=O)CSc3nc4cccnc4n3C)sc2c1	none (no result: D1 allo mod, M1 ag, M1 antagonist, mHtt clearance)
O=C(CSc1nc(-c2cccs2)cc(C(F)(F)F)n1)NCCCn1ccnc1	none (no result: AP complement)
Clc1ccccc1Cn1nnc2c(NCC3CC3)ncnc21	D1 allo mod 2.8 | D1 mod confirm 6104 | D1 ag no DA inactive | Isoprot counter active
O=C(c1ccccc1)c1nc[nH]c1C(=O)Nc1ccccn1	D1 allo mod 4.6 | D1 mod confirm 9124 | D1 ag no DA inactive | Isoprot counter inactive
CC(=O)N1CCN=C1SCc1cccc(C(F)(F)F)c1	D1 allo mod 4.9 (no result: mHtt clearance) | D1 mod confirm 10200 | D1 ag no DA inactive | Isoprot counter active
COc1cccc(N2CCN(C3CC(=O)N(c4cccc(Cl)c4)C3=O)CC2)c1 (centres undefined)	none (no result: AP complement, D1 allo mod, mHtt clearance)
Cc1ccc(C2C(C(=O)c3sc(-c4ccccc4)nc3C)=C(O)C(=O)N2CCN(C)C)o1 (centres undefined)	none
O=C(O)c1ccc(CSc2nnc(COc3ccc(Cl)cc3Cl)o2)cc1	D1 allo mod 5.6 (no result: mHtt clearance) | D1 mod confirm 10144 | Isoprot counter active
c1ccc(CNc2nc(N3CCOCC3)nc(N3CCOCC3)n2)cc1	none (no result: AP complement, D1 allo mod, M1 ag, M1 antagonist)
C=CCNc1nc2c3ccccc3n(C(C)=O)c2s1	D1 allo mod 6.25 (no result: mHtt clearance) | D1 mod confirm 7816 | D1 ag no DA inactive | Isoprot counter active
O=C1c2oc3ccccc3c(=O)c2C(c2ccc(Cl)cc2)N1c1ncccn1 (centres undefined)	none (no result: mHtt clearance)
CC(=O)Nc1cc2c(cc1C(=O)C(C)C)OCCO2	D1 allo mod 5.27 (no result: mHtt clearance) | D1 mod confirm 14100 | Isoprot counter active
CNc1nc(C)c(C(=O)OCc2ccccc2)s1	D1 allo mod 17.6 (no result: mHtt clearance) | D1 mod confirm 16572 | D1 ag no DA inactive | Isoprot counter active
COC(=O)c1c(NS(=O)(=O)c2ccc(C)cc2)sc2c1CCC(C)C2 (centres undefined)	none (no result: AP complement, D1 allo mod, M1 ag, M1 antagonist)
CCOc1ccc2nc(N3CCCC(C(=O)N4CCN(CC)CC4)C3)sc2c1 (centres undefined)	none
COC(=O)C1=[N+]([O-])OC(C(=O)OC)C1c1c[nH]c2ccccc12 (centres undefined)	D1 allo mod 4.2 | D1 mod confirm inactive | D1 ag no DA inactive | Isoprot counter inactive
CC1(C)Cc2c(C#N)c(NCc3ccco3)nc(-c3ccco3)c2CO1	none (no result: AP complement, D1 allo mod, mHtt clearance)
O=C(NC(C(=O)c1ccccc1)N1CCCCC1)c1ccccc1 (centres undefined)	none (no result: mHtt clearance)
Cc1cc(NC(=O)c2ccc3c(c2)OCO3)ccc1NC(=O)c1ccco1	none (no result: AP complement, D1 allo mod, M1 ag, M1 antagonist)
Cc1cc(NS(=O)(=O)c2ccc(NC(=O)COc3ccccc3C(C)C)cc2)no1	D1 allo mod 4.1 (no result: mHtt clearance) | D1 mod confirm 6636 | D1 ag no DA inactive | Isoprot counter inactive
N#Cc1nc(-c2ccccc2Cl)oc1NCc1ccco1	D1 allo mod 4.7 | D1 mod confirm 12632 | D1 ag no DA inactive | Isoprot counter active
COc1ccc(-c2c(C)n([O-])c3c([n+]2=O)CCC3)cc1OC	D1 allo mod 2.26 | D1 mod confirm inactive | D1 ag no DA inactive | Isoprot counter inactive
COc1ccc(-c2noc(CCC(=O)NCCCN3CCC(C)CC3)n2)cc1	none (no result: mHtt clearance)
O=C1CCCC(O)=C1C(C#Cc1ccccc1)C1=C(O)CCCC1=O	D1 allo mod 3.64 (no result: M1 ag, M1 antagonist, mHtt clearance) | D1 mod confirm inactive | D1 ag no DA inactive | Isoprot counter inactive
Cc1cc(C(F)(F)F)nn1CCCNC(=O)c1cnccn1	none (no result: mHtt clearance)
COC(=O)COc1nsnc1N1CCOCC1	D1 allo mod 2.3 | D1 mod confirm 6088 | Isoprot counter inactive
O=C1CC(=C2c3ccccc3-c3ccccc32)C(=O)N1CCCCN1CCN(c2ccccc2)CC1	none (no result: AP complement, D1 allo mod, M1 ag, M1 antagonist)
CCOc1ccc(-c2nc(S(=O)(=O)c3ccccc3)c(NCc3cccnc3)o2)cc1	D1 allo mod 5.7 | D1 mod confirm 8380 | D1 ag no DA inactive | Isoprot counter active
CC(=O)OCCOc1nc(N(C)C)nc(N(C)C)n1	none (no result: mHtt clearance)
O=c1/c(=C/c2cccc3ccccc23)sc2ncnn12	D1 allo mod 3.8 | D1 mod confirm inactive | D1 ag no DA inactive | Isoprot counter inactive
CCCSc1nc(SCC(=O)NCc2ccccc2)c2c3c(sc2n1)COC(C)(C)C3	none (no result: AP complement, D1 allo mod, M1 ag, M1 antagonist)
Brc1cc2c(cc1Cn1c(-c3cncs3)nc3ccccc31)OCO2	D1 allo mod 20 (no result: mHtt clearance) | D1 mod confirm 14624 | D1 ag no DA inactive | Isoprot counter active
CCCc1nc2sc3c(SCC(=O)NCc4ccco4)ncnc3c2c2c1CCC2	D1 allo mod 5.28 (no result: mHtt clearance) | D1 mod confirm 8768 | D1 ag no DA inactive | Isoprot counter inactive
CC(C)CCSc1nc2c(c(=O)[nH]c(=O)n2C)n1CCc1ccccc1	D1 allo mod 2.6 (no result: AP complement) | D1 mod confirm 15840 | D1 ag no DA inactive | Isoprot counter active
COC(=O)c1ccc(CSc2nc3ccccc3c(=O)n2CC(C)C)o1	none (no result: AP complement, D1 allo mod, M1 ag, M1 antagonist)
CCSc1ncnc2c1sc1nc(-c3ccco3)c3c(c12)CC(C)(C)OC3	none (no result: AP complement, D1 allo mod, M1 ag, M1 antagonist)
CCSc1cnc(-c2ccccc2)n1CC	D1 allo mod 4.48 (no result: mHtt clearance) | D1 mod confirm 8832 | D1 ag no DA inactive | Isoprot counter inactive
COC(=O)CC1C(=O)NCCN1C(=O)Nc1ccccc1 (centres undefined)	none
CC1=C(C(N)=O)C(c2ccncc2)n2nc(-c3ccccc3Cl)nc2N1 (centres undefined)	none

From PubChem
